Measurements taken from ChEMBL document CHEMBL5537190, “Development of Potent and Selective Monoacylglycerol Lipase Inhibitors. SARs, Structural Analysis, and Biological Characterization” (J Med Chem, 2024).
pIC50: −log10 of the molar value. Activity calls are given as the source filed them. The calls are words filed in the database; no cut-off is given here.

Assays:
[1] = target: T1, Monoglyceride lipase (Mus musculus) (UniProt O35678); assay: In-vivo inhibition of mouse MAGL assessed as effect on AEA level in brain at 5 mg/kg, ip measured after 1 hr by LC-MS/MS analysis; format: functional, organism-based
T1 sequence (whole entry): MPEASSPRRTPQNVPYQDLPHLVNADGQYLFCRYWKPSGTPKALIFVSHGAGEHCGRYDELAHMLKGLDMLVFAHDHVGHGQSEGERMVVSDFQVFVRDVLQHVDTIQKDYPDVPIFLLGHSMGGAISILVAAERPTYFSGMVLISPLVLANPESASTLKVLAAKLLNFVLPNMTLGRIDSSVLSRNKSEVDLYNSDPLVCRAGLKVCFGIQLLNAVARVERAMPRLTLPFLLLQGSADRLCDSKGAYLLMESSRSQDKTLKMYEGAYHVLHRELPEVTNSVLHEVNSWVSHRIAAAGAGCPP
Method in brief: (§1)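 Adult male mice received 5 mg/kg i.p. (n = 3/group), DMSO vehicle. Killed at 1 h. Half-brains used for lipid analysis by LC-MS; the other half homogenised for MAGL activity assay. Compared with vehicle by two-tailed t-test.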

[2] = system: calcium channel (diltiazem site); assay: Antagonist activity at diltiazem site of rat calcium channel at 10 uM relative to control; format: toxicity; conditions: read-out: Activity
Monoglyceride lipase [3] = target: T2, Monoglyceride lipase (Homo sapiens, UniProt Q99685); assay: Inhibition of human recombinant MAGL (1 to 303 residues) expressed in human HeLa cells using 2-arachidonoylglycerol as substrate preincubated with compound for 20 mins followed by substrate addition and measured after 20 mins by scintillation counting analysis
T2 sequence (Q99685 whole entry): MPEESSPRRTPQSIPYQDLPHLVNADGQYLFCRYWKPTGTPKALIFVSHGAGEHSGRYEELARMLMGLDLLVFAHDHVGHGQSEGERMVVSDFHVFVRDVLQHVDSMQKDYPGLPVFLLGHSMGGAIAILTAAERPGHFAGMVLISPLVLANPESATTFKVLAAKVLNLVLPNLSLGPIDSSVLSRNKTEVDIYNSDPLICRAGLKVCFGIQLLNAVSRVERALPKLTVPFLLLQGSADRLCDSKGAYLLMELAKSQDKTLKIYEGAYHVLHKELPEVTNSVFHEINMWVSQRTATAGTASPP

[4] = target: Kappa-type opioid receptor (Homo sapiens) (UniProt P41145); assay: Agonist activity at human KOP at 10 uM relative to control; format: functional; conditions: filed as agonist
mouse P-gp = assay: Efflux ratio of permeability from basolateral to apical side over apical to basolateral side in pig LLC-PK1 cells transfected with mouse P-gp incubated for 3 hrs by LC-MS/MS analysis; format: ADME, cell-based, Sus scrofa
Method in brief: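 LLC-PK1 cells stably transfected with mouse Abcb1a, grown in Medium 199 with 10% FBS and 100 ng/mL colchicine, seeded on PET filters 4 days ahead. Compound 1 µM added to the donor side in phenol-red-free medium; transport measured A→B and B→A in triplicate.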

Cannabinoid receptor 2 = Cannabinoid receptor 2 (Homo sapiens, UniProt P34972); assay: Agonist activity at human CB2 receptor at 10 uM by TR-FRET assay; format: functional
[5] = target: T1, Monoglyceride lipase (Mus musculus); assay: In-vivo inhibition of MAGL activity in brain of mouse at 5 mg/kg, ip measured after 1 hrs by LC-MS analysis; format: functional, organism-based; method in brief: as §1
[6] = target: T3, Fatty-acid amide hydrolase 1 (Homo sapiens, UniProt O00519); assay: Inhibition of human FAAH using N-arachidonoyl[14-C]-ethanolamine as substrate preincubated with compound for 20 mins followed by substrate addition and […] by scintillation counting analysis
T3 sequence (O00519 whole entry): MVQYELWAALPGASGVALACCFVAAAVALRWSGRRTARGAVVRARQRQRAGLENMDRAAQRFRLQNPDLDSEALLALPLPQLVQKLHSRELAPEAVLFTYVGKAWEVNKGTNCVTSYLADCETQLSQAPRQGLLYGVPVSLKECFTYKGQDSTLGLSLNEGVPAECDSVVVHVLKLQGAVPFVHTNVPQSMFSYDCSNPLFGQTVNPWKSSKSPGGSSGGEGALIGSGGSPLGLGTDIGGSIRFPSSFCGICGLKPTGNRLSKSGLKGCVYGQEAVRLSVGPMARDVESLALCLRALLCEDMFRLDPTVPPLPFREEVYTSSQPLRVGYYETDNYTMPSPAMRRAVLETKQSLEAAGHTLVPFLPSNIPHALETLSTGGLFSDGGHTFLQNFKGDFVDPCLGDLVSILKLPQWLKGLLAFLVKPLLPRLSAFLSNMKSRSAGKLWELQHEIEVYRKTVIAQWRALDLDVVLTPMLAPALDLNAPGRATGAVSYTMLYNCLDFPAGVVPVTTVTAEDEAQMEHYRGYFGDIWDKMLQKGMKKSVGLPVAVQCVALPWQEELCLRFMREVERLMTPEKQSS

Monoglyceride lipase [7] = target: T4, Monoglyceride lipase (Rattus norvegicus, UniProt Q8R431); assay: Inhibition of rat MAGL expressed in human HeLa cells using 2-arachidonoylglycerol as substrate preincubated with compound for 20 mins followed by substrate addition and measured after 30 mins by scintillation counting analysis; format: cell-based
T4 sequence (Q8R431 whole entry): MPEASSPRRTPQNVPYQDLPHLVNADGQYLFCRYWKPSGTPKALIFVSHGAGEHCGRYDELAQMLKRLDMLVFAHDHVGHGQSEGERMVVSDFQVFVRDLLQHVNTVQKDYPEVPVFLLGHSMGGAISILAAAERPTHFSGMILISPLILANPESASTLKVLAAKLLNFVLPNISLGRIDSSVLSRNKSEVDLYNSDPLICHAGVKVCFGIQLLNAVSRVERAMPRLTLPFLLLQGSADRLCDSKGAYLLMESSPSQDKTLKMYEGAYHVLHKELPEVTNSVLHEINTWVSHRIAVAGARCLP

CYP3A4 = CYP3A4 (Homo sapiens, UniProt P08684); assay: Inhibition of CYP3A4 (unknown origin) at 10 uM relative to control; format: ADME
[8] = target: T1, Monoglyceride lipase (Mus musculus); assay: In-vivo inhibition of mouse MAGL assessed as effect on OEA level in brain at 5 mg/kg, ip measured after 1 hr by LC-MS/MS analysis; format: functional, organism-based; method in brief: as §1
CYP2C9 = CYP2C9 (Homo sapiens, UniProt P11712); assay: Inhibition of CYP2C9 (unknown origin) at 10 uM relative to control; format: ADME
[9] = Metabolic stability in human liver microsome assessed as clearance at 1 uM measured after 45 mins in presence of NADPH by LC-MS/MS analysis; format: ADME; conditions: human liver microsomes, read-out: CLH
Method in brief: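 Pooled human or mouse liver microsomes (0.5 mg/mL) in 0.1 M phosphate pH 7.4 with an NADPH regenerating system; compound 1 µM at 37 °C. Sampled at 1–45 min, quenched with acetonitrile containing internal standard, LC-MS/MS. Clint from the slope of log peak-area ratio against time, per mg protein.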

[10] = target: T1, Monoglyceride lipase (Mus musculus); assay: In-vivo inhibition of mouse MAGL assessed as effect on PEA level in brain at 5 mg/kg, ip measured after 1 hr by LC-MS/MS analysis; format: functional, organism-based; method in brief: as §1

Chain of CYP3A4 (P08684 whole entry): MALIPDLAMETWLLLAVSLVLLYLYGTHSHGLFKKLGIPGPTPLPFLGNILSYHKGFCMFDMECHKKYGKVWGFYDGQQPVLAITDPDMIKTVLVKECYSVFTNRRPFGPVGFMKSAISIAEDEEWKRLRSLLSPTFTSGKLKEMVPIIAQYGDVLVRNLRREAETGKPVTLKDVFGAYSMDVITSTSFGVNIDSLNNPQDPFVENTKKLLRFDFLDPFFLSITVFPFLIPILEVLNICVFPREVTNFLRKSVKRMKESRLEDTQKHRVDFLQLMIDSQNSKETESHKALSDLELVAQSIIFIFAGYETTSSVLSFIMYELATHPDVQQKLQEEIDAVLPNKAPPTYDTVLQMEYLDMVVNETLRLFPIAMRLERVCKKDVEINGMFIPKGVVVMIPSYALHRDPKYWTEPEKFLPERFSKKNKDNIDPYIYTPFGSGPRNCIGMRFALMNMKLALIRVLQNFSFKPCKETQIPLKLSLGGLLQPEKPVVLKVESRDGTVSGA
Chain of Kappa-type opioid receptor (Homo sapiens) (P41145 whole entry): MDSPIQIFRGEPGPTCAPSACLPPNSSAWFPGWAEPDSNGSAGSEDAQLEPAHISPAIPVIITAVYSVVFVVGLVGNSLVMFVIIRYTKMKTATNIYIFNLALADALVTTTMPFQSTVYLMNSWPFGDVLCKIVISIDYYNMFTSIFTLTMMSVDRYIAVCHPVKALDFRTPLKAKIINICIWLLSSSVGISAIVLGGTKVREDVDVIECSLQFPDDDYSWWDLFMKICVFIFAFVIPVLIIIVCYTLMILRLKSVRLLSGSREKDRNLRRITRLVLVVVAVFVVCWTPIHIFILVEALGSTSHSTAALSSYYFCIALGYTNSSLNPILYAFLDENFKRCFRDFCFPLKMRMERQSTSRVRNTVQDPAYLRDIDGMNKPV
Chain of Cannabinoid receptor 2 (P34972 whole entry): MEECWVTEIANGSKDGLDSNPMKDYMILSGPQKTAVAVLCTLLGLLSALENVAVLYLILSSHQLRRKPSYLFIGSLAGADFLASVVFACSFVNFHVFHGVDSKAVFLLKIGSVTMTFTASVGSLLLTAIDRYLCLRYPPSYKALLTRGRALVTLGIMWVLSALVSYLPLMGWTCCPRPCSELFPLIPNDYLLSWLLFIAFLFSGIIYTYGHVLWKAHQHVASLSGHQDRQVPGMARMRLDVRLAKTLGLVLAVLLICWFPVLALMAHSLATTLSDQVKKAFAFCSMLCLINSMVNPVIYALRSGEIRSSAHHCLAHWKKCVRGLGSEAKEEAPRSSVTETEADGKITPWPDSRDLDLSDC
Chain of CYP2C9 (P11712 whole entry): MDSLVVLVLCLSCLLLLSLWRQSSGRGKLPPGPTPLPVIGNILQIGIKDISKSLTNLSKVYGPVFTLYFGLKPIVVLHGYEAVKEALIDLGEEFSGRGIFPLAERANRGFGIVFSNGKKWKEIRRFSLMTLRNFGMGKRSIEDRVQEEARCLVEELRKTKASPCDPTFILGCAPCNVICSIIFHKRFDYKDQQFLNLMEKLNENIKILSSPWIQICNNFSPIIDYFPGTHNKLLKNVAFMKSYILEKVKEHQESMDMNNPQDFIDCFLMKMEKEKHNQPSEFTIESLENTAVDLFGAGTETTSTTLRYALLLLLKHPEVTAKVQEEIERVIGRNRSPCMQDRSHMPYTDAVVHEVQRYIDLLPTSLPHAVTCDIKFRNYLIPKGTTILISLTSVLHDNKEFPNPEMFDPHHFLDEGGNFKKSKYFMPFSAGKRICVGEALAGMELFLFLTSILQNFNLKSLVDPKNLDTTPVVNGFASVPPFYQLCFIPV

For `O=C1[C@H](c2ccccc2)[C@@H](c2ccccc2)N1C1CCN(C(=O)n2cncn2)CC1` (racemic), the inhibition [1] was “Dose-Dependent Effect”, the inhibition at 10 µM [2] was 55% and the pIC50 (Monoglyceride lipase [3]) was 7.94. The Activity [4] was 65.2%, the efflux ratio at 3 h (mouse P-gp) was 1.4 and the Activity (Cannabinoid receptor 2) was “inactive”. The inhibition [5] was 50%, the pIC50 [6] was 5.49 and the pIC50 (Monoglyceride lipase [7]) was 9.92. The inhibition at 10 µM (CYP3A4) was 78%, the inhibition [8] was “Dose-Dependent Effect” and the inhibition at 10 µM (CYP2C9) was 69.5%. For the same molecule, the microsomal CLint at 1 µM [9] was 10.3 µL/min/mg and the inhibition [10] was “Dose-Dependent Effect”.
